Laboratory results from ChEMBL document CHEMBL5058577, “EUbOPEN Chemogenomics Library 2 (Multiplex)” (2022).

Tested on: Fibroblast
Test: Multiplex assay against human fibroblast
Format: toxicity, cell-based
In short: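 With compound added, live cells were imaged on a CQ1 microscope at 37°C and 5% CO2; staining with Hoechst33342, BioTracker Green Microtubule Cytoskeleton Dye, MitoTracker Red and Annexin V Alexa Fluor 680 had been done at seeding. The CellPathfinder machine-learning gating scheme split cells into Hoechst high-intensity objects or normal cells, normal cells into healthy, pyknosed or fragmented nuclei, and pyknosed cells into mitotic or apoptotic. The tubulin, mitochondrial-mass and membrane-permeability phenotypes are per cents of healthy-nucleus cells.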

[1] = 12 h, 1 µM, compound concentration 1 uM, replicate 1
[2] = 12 h, 1 µM, compound concentration 1 uM, replicate 2
[3] = 12 h, 10 µM, compound concentration 10 uM, replicate 1
[4] = 12 h, 10 µM, compound concentration 10 uM, replicate 2
[5] = 24 h, 1 µM, compound concentration 1 uM, replicate 1
[6] = 24 h, 1 µM, compound concentration 1 uM, replicate 2
[7] = 24 h, 10 µM, compound concentration 10 uM, replicate 1
[8] = 24 h, 10 µM, compound concentration 10 uM, replicate 2
[9] = 48 h, 1 µM, compound concentration 1 uM, replicate 1
[10] = 48 h, 1 µM, compound concentration 1 uM, replicate 2
[11] = 48 h, 10 µM, compound concentration 10 uM, replicate 1
[12] = 48 h, 10 µM, compound concentration 10 uM, replicate 2

Structure (SMILES): Cc1nn(C)c2nc(NNC(=O)Nc3cc(Cl)nc(Cl)c3)cc(C(C)C)c12
- Population Apoptotic (%) [1]: 62%
- Population Fragmented Nuclei (%) [1]: 15%
- Population Healthy Nuclei (%) [1]: 68%
- Population Hoechst High Intensity Objects (%) [1]: 3%
- Population Membrane Permeable-Phenotype (%) [1]: 0%
- Population Mitochondria Different-Phenotype (%) [1]: 4%
- Population Mitotic Cells (%) [1]: 37%
- Population Normal (%) [1]: 96%
- Population Pyknosed Nuclei (%) [1]: 15%
- Population Tubulin-Different-Phenotype (%) [1]: 27%
- Total Cell Count [1]: 178
- Population Apoptotic (%) [2]: 37%
- Population Fragmented Nuclei (%) [2]: 31%
- Population Healthy Nuclei (%) [2]: 53%
- Population Hoechst High Intensity Objects (%) [2]: 2%
- Population Mitochondria Different-Phenotype (%) [2]: 7%
- Population Mitotic Cells (%) [2]: 62%
- Population Normal (%) [2]: 97%
- Population Tubulin-Different-Phenotype (%) [2]: 46%
- Total Cell Count [2]: 179
- Population Apoptotic (%) [3]: 53%
- Population Fragmented Nuclei (%) [3]: 12%
- Population Healthy Nuclei (%) [3]: 63%
- Population Hoechst High Intensity Objects (%) [3]: 3%
- Population Membrane Permeable-Phenotype (%) [3]: 2%
- Population Mitochondria Different-Phenotype (%) [3]: 15%
- Population Mitotic Cells (%) [3]: 46%
- Population Normal (%) [3]: 96%
- Population Pyknosed Nuclei (%) [3]: 23%
- Population Tubulin-Different-Phenotype (%) [3]: 89%
- Total Cell Count [3]: 139
- Population Apoptotic (%) [4]: 21%
- Population Fragmented Nuclei (%) [4]: 33%
- Population Healthy Nuclei (%) [4]: 56%
- Population Hoechst High Intensity Objects (%) [4]: 7%
- Population Membrane Permeable-Phenotype (%) [4]: 5%
- Population Mitochondria Different-Phenotype (%) [4]: 6%
- Population Mitotic Cells (%) [4]: 78%
- Population Normal (%) [4]: 92%
- Population Pyknosed Nuclei (%) [4]: 10%
- Total Cell Count [4]: 140
- Population Apoptotic (%) [5]: 59%
- Population Fragmented Nuclei (%) [5]: 18%
- Population Healthy Nuclei (%) [5]: 68%
- Population Hoechst High Intensity Objects (%) [5]: 1%
- Population Membrane Permeable-Phenotype (%) [5]: 1%
- Population Mitochondria Different-Phenotype (%) [5]: 3%
- Population Mitotic Cells (%) [5]: 40%
- Population Normal (%) [5]: 98%
- Population Pyknosed Nuclei (%) [5]: 12%
- Population Tubulin-Different-Phenotype (%) [5]: 29%
- Total Cell Count [5]: 176
- Population Apoptotic (%) [6]: 62%
- Population Fragmented Nuclei (%) [6]: 21%
- Population Hoechst High Intensity Objects (%) [6]: 2%
- Population Membrane Permeable-Phenotype (%) [6]: 2%
- Population Mitochondria Different-Phenotype (%) [6]: 6%
- Population Mitotic Cells (%) [6]: 37%
- Population Normal (%) [6]: 97%
- Population Pyknosed Nuclei (%) [6]: 9%
- Population Tubulin-Different-Phenotype (%) [6]: 50%
- Total Cell Count [6]: 174
- Population Apoptotic (%) [7]: 52%
- Population Fragmented Nuclei (%) [7]: 12%
- Population Healthy Nuclei (%) [7]: 69%
- Population Hoechst High Intensity Objects (%) [7]: 4%
- Population Membrane Permeable-Phenotype (%) [7]: 1%
- Population Mitochondria Different-Phenotype (%) [7]: 22%
- Population Mitotic Cells (%) [7]: 47%
- Population Normal (%) [7]: 95%
- Population Pyknosed Nuclei (%) [7]: 18%
- Population Tubulin-Different-Phenotype (%) [7]: 95%
- Total Cell Count [7]: 130
- Population Apoptotic (%) [8]: 25%
- Population Fragmented Nuclei (%) [8]: 28%
- Population Healthy Nuclei (%) [8]: 61%
- Population Hoechst High Intensity Objects (%) [8]: 8%
- Population Membrane Permeable-Phenotype (%) [8]: 0%
- Population Mitochondria Different-Phenotype (%) [8]: 6%
- Population Mitotic Cells (%) [8]: 75%
- Population Normal (%) [8]: 91%
- Population Pyknosed Nuclei (%) [8]: 9%
- Population Tubulin-Different-Phenotype (%) [8]: 89%
- Total Cell Count [8]: 132
- Population Apoptotic (%) [9]: 71%
- Population Fragmented Nuclei (%) [9]: 18%
- Population Healthy Nuclei (%) [9]: 73%
- Population Hoechst High Intensity Objects (%) [9]: 1%
- Population Membrane Permeable-Phenotype (%) [9]: 1%
- Population Mitochondria Different-Phenotype (%) [9]: 2%
- Population Mitotic Cells (%) [9]: 28%
- Population Normal (%) [9]: 98%
- Population Pyknosed Nuclei (%) [9]: 7%
- Population Tubulin-Different-Phenotype (%) [9]: 30%
- Total Cell Count [9]: 188
- Population Apoptotic (%) [10]: 57%
- Population Fragmented Nuclei (%) [10]: 34%
- Population Healthy Nuclei (%) [10]: 62%
- Population Hoechst High Intensity Objects (%) [10]: 2%
- Population Membrane Permeable-Phenotype (%) [10]: 2%
- Population Mitotic Cells (%) [10]: 42%
- Population Normal (%) [10]: 97%
- Population Pyknosed Nuclei (%) [10]: 3%
- Population Tubulin-Different-Phenotype (%) [10]: 36%
- Total Cell Count [10]: 184
- Population Apoptotic (%) [11]: 93%
- Population Fragmented Nuclei (%) [11]: 16%
- Population Healthy Nuclei (%) [11]: 70%
- Population Hoechst High Intensity Objects (%) [11]: 8%
- Population Membrane Permeable-Phenotype (%) [11]: 2%
- Population Mitochondria Different-Phenotype (%) [11]: 31%
- Population Mitotic Cells (%) [11]: 6%
- Population Normal (%) [11]: 91%
- Population Pyknosed Nuclei (%) [11]: 13%
- Population Tubulin-Different-Phenotype (%) [11]: 96%
- Total Cell Count [11]: 129
- Population Apoptotic (%) [12]: 62%
- Population Fragmented Nuclei (%) [12]: 38%
- Population Healthy Nuclei (%) [12]: 56%
- Population Hoechst High Intensity Objects (%) [12]: 3%
- Population Mitochondria Different-Phenotype (%) [12]: 5%
- Population Mitotic Cells (%) [12]: 37%
- Population Normal (%) [12]: 96%
- Population Pyknosed Nuclei (%) [12]: 5%
- Population Tubulin-Different-Phenotype (%) [12]: 85%
- Total Cell Count [12]: 155
